Reference: ChEMBL document CHEMBL4373671, “Evaluation of anti-inflammatory activity and molecular docking study of new aza-bicyclic isoxazoline acylhydrazone derivatives” (2019)
Activity calls are given as the source filed them. The calls are words filed in the database; no cut-off is given here.

What was measured:
[1] = test system: Mus musculus; experiment: Antiinflammatory activity in Swiss mouse assessed as reduction in dextran-induced paw edema at 10 mg/kg, po treated 1 hr prior to dextran challenge and measured every 60 mins for 4 hrs by plethysmometer analysis; format: functional, organism-based
In short: (§1)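 Swiss mice were given an oral dose in saline + 5% DMSO 1 h before intraplantar 0.2% dextran (50 μL) into the right hind paw. Paw volume was measured by plethysmometer every 60 min up to 4 h, as the difference from the contralateral saline paw.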

[2] = test system: Mus musculus; experiment: Antiinflammatory activity in Swiss mouse assessed as inhibition of bradykinin-induced paw edema at 0.5 mg/kg, po treated 1 hr prior to bradykinin challenge measured after 15 to 90 mins by plethysmometer analysis; format: functional, organism-based
In short: (§2)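 Mice were given captopril 5 mg kg–1 1 h before the bradykinin challenge to block kininases. Oral dosing (vehicle saline + 5% DMSO) preceded intraplantar bradykinin (10 nmol, 50 μL) into the right hind paw by 1 h. Plethysmometer readings at 15, 30, 60 and 90 min, relative to the contralateral paw.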

[3] = test system: Mus musculus; experiment: Antiinflammatory activity in Swiss mouse assessed as reduction in dextran-induced paw edema at 15 mg/kg, po treated 1 hr prior to dextran challenge and measured every 60 mins for 4 hrs by plethysmometer analysis; format: functional, organism-based; in short: as §1
[4] = test system: Mus musculus; experiment: Antiinflammatory activity in Swiss mouse assessed as inhibition of histamine-induced paw edema at 15 mg/kg, po treated 1 hr prior to histamine challenge measured after 15 mins by plethysmometer analysis; format: functional, organism-based
In short: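 Swiss mice were dosed at 15 mg kg–1 orally in saline + 5% DMSO 1 h before injection of histamine (100 μg, 50 μL) into the right hind paw. Paw volume was measured by plethysmometer at 15, 30, 60 and 90 min, relative to the contralateral saline paw.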

[5] = test system: Mus musculus; experiment: Antiinflammatory activity against carrageenan-induced paw edema in Swiss mouse assessed as reduction in paw edema at 15 mg/kg, po administered 1 hr prior to carrageenan challenge and measured after 2 to 6 hrs by plethysmometric analysis; format: functional, organism-based
In short: (§3)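 Male Swiss mice (25–30 g, fasted 8 h), dosed orally in saline + 5% DMSO 1 h before 50 μL 1% carrageenan into the right hind paw. Paw volume read by plethysmometer before challenge and at 2, 4 and 6 h. Edema taken as the volume difference from the saline-injected contralateral paw. Two-way ANOVA with Tukey.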

[6] = test system: Mus musculus; experiment: Antiinflammatory activity in Swiss mouse assessed as reduction in compound 48/80-induced paw edema at 15 mg/kg, po treated 1 hr prior to compound 48/80 challenge measured after 15 to 30 mins by plethysmometer analysis; format: functional, organism-based
[7] = test system: Mus musculus; experiment: Antiinflammatory activity in Swiss mouse assessed as reduction in bradykinin-induced paw edema volume at 15 mg/kg, po treated 1 hr prior to bradykinin challenge measured after 15 to 30 mins by plethysmometer analysis; format: functional, organism-based; in short: as §2
[8] = test system: Mus musculus; experiment: Antiinflammatory activity in Swiss mouse assessed as inhibition of 5-HT-induced paw edema at 15 mg/kg, po treated 1 hr prior to 5-HT challenge measured after 30 mins by plethysmometer analysis; format: functional, organism-based
In short: (§4)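 Male Swiss mice received 15 mg kg–1 p.o. (saline + 5% DMSO) 1 h before intraplantar 5-HT (100 μg in 50 μL) into the right hind paw. Plethysmometer readings at 15, 30, 60 and 90 min. Edema expressed as volume difference from the contralateral saline paw.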

[9] = test system: Mus musculus; experiment: Antiinflammatory activity against carrageenan-induced air pouch inflammatory Swiss mouse model assessed as inhibition of PMNL cell migration in air pouch at 15 mg/kg, po treated 1 hr prior to carrageenan administration and measured after 6 hrs relative to control; format: functional
[10] = test system: Mus musculus; experiment: Antiinflammatory activity in Swiss mouse assessed as inhibition of acetic acid-induced increase in vascular permeability at 15 mg/kg, po treated 1 hr prior to acetic acid challenge and measured after 30 mins by Evans blue dye based assay; format: functional, organism-based
In short: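 Male Swiss mice received 15 mg kg–1 p.o. or vehicle (saline + 5% DMSO). After 1 h, under ketamine/xylazine (8:2 v/v, i.p.), 0.2 mL 1% Evans blue was given retro-orbitally, then 0.5 mL 1% acetic acid i.p. At 30 min the peritoneal cavity was washed with saline; exudate was centrifuged (2000 rpm, 10 min) and supernatant absorbance read at 610 nm.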

[11] = test system: Mus musculus; experiment: Antiinflammatory activity against carrageenan-induced air pouch inflammatory Swiss mouse model assessed as inhibition of PMNL cell migration in air pouch at 30 mg/kg, po treated 1 hr prior to carrageenan administration and measured after 6 hrs relative to control; format: functional
[12] = test system: Mus musculus; experiment: Antiinflammatory activity against carrageenan-induced air pouch inflammatory Swiss mouse model assessed as number of polymorphonuclear leucocytes in air pouch at 120 mg/kg, po treated for 1 hr prior to carrageenan administration and measured after 6 hrs (reference value: 13.76 +/- 0.55X10'6/ml); format: functional
[13] = test system: Mus musculus; experiment: Antiinflammatory activity against carrageenan-induced air pouch inflammatory Swiss mouse model assessed as number of polymorphonuclear leucocytes in air pouch at 15 mg/kg, po treated for 1 hr prior to carrageenan administration and measured after 6 hrs (reference value: 13.76 +/- 0.55X10'6/ml); format: functional
[14] = test system: Mus musculus; experiment: Antiinflammatory activity against carrageenan-induced air pouch inflammatory Swiss mouse model assessed as inhibition of PMNL cell migration in air pouch at 120 mg/kg, po treated 1 hr prior to carrageenan administration and measured after 6 hrs relative to control; format: functional
[15] = test system: Mus musculus; experiment: Antiinflammatory activity against carrageenan-induced air pouch inflammatory Swiss mouse model assessed as inhibition of PMNL cell migration in air pouch at 60 mg/kg, po treated 1 hr prior to carrageenan administration and measured after 6 hrs relative to control; format: functional
[16] = test system: Mus musculus; experiment: Antiinflammatory activity against carrageenan-induced air pouch inflammatory Swiss mouse model assessed as TNF-alpha level in air pouch exudate at 15 mg/kg, po treated 1 hr prior to carrageenan administration and measured after 6 hrs by sandwich ELISA (reference value: 425.17 pg/ml); format: functional
[17] = test system: Mus musculus; experiment: Antiinflammatory activity against carrageenan-induced air pouch inflammatory Swiss mouse model assessed as number of polymorphonuclear leucocytes in air pouch at 60 mg/kg, po treated for 1 hr prior to carrageenan administration and measured after 6 hrs (reference value: 13.76 +/- 0.55X10'6/ml); format: functional
[18] = test system: Mus musculus; experiment: Antiinflammatory activity against carrageenan-induced air pouch inflammatory Swiss mouse model assessed as number of polymorphonuclear leucocytes in air pouch at 30 mg/kg, po treated for 1 hr prior to carrageenan administration and measured after 6 hrs (reference value: 13.76 +/- 0.55X10'6/ml); format: functional
[19] = test system: Mus musculus; experiment: Antiinflammatory activity against carrageenan-induced air pouch inflammatory Swiss mouse model assessed as IL-1beta level in air pouch exudate at 15 mg/kg, po treated 1 hr prior to carrageenan administration and measured after 6 hrs by sandwich ELISA (reference value: 564.06 pg/ml); format: functional
[20] = test system: Mus musculus; experiment: Antiinflammatory activity in Swiss mouse assessed as reduction in BthTX-2-induced paw edema at 15 mg/kg, po treated 1 hr prior to BthTX-2 challenge measured after 15 to 45 mins by plethysmometer analysis; format: functional, organism-based
[21] = test system: Mus musculus; experiment: Antiinflammatory activity in Swiss mouse assessed as inhibition of 5-HT-induced paw edema assessed as reduction in paw volume at 15 mg/kg, po treated 1 hr prior to 5-HT challenge and measured after 15 to 90 mins by plethysmometer analysis; format: functional, organism-based; in short: as §4
[22] = test system: Mus musculus; experiment: Antiinflammatory activity in Swiss mouse assessed as reduction in dextran-induced paw edema at 15 mg/kg, po treated 1 hr prior to dextran challenge and measured after 3 to 4 hrs by plethysmometer analysis; format: functional, organism-based; in short: as §1
[23] = test system: Mus musculus; experiment: Antiinflammatory activity against carrageenan-induced air pouch inflammatory Swiss mouse model assessed as number of polymorphonuclear leucocytes in air pouch at 10 mg/kg, po treated for 1 hr prior to carrageenan administration and measured after 6 hrs (reference value: 13.76 +/- 0.55X10'6/ml); format: functional
[24] = test system: Mus musculus; experiment: Antiinflammatory activity against carrageenan-induced air pouch inflammatory Swiss mouse model assessed as TNF-alpha level in air pouch exudate at 10 mg/kg, po treated 1 hr prior to carrageenan administration and measured after 6 hrs by sandwich ELISA (reference value: 425.17 pg/ml); format: functional
[25] = test system: Mus musculus; experiment: Antiinflammatory activity against carrageenan-induced air pouch inflammatory Swiss mouse model assessed as inhibition of PMNL cell migration in air pouch at 10 mg/kg, po treated 1 hr prior to carrageenan administration and measured after 6 hrs relative to control; format: functional
[26] = test system: Mus musculus; experiment: Antiinflammatory activity against carrageenan-induced air pouch inflammatory Swiss mouse model assessed as IL-1beta level in air pouch exudate at 10 mg/kg, po treated 1 hr prior to carrageenan administration and measured after 6 hrs by sandwich ELISA (reference value: 564.06 pg/ml); format: functional
[27] = test system: Mus musculus; experiment: Antiinflammatory activity against carrageenan-induced paw edema in Swiss mouse assessed as reduction in paw edema at 10 mg/kg, po administered 1 hr prior to carrageenan challenge and measured after 2 to 6 hrs by plethysmometer analysis; format: functional, organism-based; in short: as §3

Structure (SMILES) | inhibition [4] | Activity [5] | inhibition [6] | Activity [7] | inhibition in vivo at 15 mg/kg [9] | inhibition [10] | inhibition in vivo at 30 mg/kg [11] | Activity [12] | Activity [13] | inhibition in vivo at 120 mg/kg [14] | inhibition in vivo at 60 mg/kg [15] | Activity [16] | Activity [17] | Activity [18] | Activity [19] | Activity [20] | further results
CN1CCC(=C2c3ccccc3C=Cc3ccccc32)CC1 |  |  |  |  |  |  |  |  |  |  |  |  |  |  |  |  | Activity [1]: Active
C[C@@H]1C[C@H]2[C@@H]3CCC4=CC(=O)C=C[C@]4(C)[C@@]3(F)[C@@H](O)C[C@]2(C)[C@@]1(O)C(=O)CO |  |  |  |  |  |  |  |  |  |  |  |  |  |  |  |  | inhibition [2]: Active
O=C(N/N=C\c1ccc(Cl)cc1)C1=NO[C@@H]2[C@H]1CCN2C(=O)c1ccc(Cl)cc1 (racemic) | Active | Active | Active | Active | 76% | Active | 64% | 6.1 ×10⁶ /ml | 3.33 ×10⁶ /ml | 56% | 57% | 271.6 pg/mL | 5.94 ×10⁶ /ml | 4.97 ×10⁶ /ml | 323.11 pg/mL | Active | Activity [3]: Active; inhibition [8]: Active
COc1ccc(/C=N\NC(=O)C2=NO[C@@H]3[C@H]2CCN3C(=O)c2ccc([N+](=O)[O-])cc2)cc1 (racemic) | Active | Active | Active | Active | 67% | Active | 51% | 12.72 ×10⁶ /ml | 4.6 ×10⁶ /ml | 8% | 35% | 305.88 pg/mL | 8.98 ×10⁶ /ml | 6.72 ×10⁶ /ml | 358.28 pg/mL | Active | inhibition [21]: Active; Activity [22]: Active
COc1ccc2c(c1)c(CC(=O)O)c(C)n2C(=O)c1ccc(Cl)cc1 [INDOMETHACIN] |  |  |  |  |  |  |  |  |  |  |  |  |  |  |  |  | Activity [23]: 4.84 ×10⁶ /ml; Activity [24]: 458.97 pg/mL; inhibition in vivo at 10 mg/kg [25]: 65%; Activity [26]: <=329.81 pg/ml; Activity [27]: Active
